According to ChEMBL document CHEMBL1131637, “Novel and selective 5-HT2C/2B receptor antagonists as potential anxiolytic agents: synthesis, quantitative structure-activity relationships, and molecular modeling of substituted 1-(3-pyridylcarbamoyl)indolines” (J Med Chem, 1998):

What was measured:
Rattus norvegicus [1] = assay: Percentage change unpunished lever presses from mean score on 6-8 rats at 20 mg/kg po1h pretest; assay type: functional
Rattus norvegicus [2] = assay: Percentage change unpunished lever presses from mean score on 6-8 rats at 1 mg/kg po1h pretest; assay type: functional
Rattus norvegicus [3] = assay: Percentage change unpunished lever presses from mean score on 6-8 rats at 0.2 mg/kg po1h pretest; assay type: functional
Rattus norvegicus [4] = assay: Percentage change unpunished lever presses from mean score on 6-8 rats at 2 mg/kg po1h pretest; assay type: functional
Rattus norvegicus [5] = assay: Percentage change punished lever presses from mean score on 6-8 rats(P<0.001) at 20 mg/kg po1h pretest; assay type: functional
Rattus norvegicus [6] = assay: Percentage change punished lever presses from mean score on 6-8 rats(P<0.001) at 5 mg/kg po1h pretest; assay type: functional
[7] = target: T1, 5-hydroxytryptamine receptor 2C (Homo sapiens, UniProt P28335); assay: Binding affinity towards cloned human 5-hydroxytryptamine 2C receptor expressed in HEK 293 cells using [3H]mesulergine as radioligand; assay type: cell-based, HEK293
T1 sequence (P28335 whole entry): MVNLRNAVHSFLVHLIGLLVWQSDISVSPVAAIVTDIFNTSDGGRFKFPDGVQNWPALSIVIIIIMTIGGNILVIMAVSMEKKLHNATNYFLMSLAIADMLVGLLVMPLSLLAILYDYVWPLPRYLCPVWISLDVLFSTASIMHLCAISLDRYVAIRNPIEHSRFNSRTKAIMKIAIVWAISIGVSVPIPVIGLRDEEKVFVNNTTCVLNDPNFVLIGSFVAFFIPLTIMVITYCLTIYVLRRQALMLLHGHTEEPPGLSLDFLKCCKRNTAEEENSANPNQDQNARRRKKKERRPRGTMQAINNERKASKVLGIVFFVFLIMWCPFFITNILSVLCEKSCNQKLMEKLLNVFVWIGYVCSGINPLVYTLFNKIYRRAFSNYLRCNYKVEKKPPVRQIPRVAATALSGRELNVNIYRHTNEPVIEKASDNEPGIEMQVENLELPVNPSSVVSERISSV

[8] = target: 5-hydroxytryptamine receptor 2A (Homo sapiens, UniProt P28223); assay: Binding affinity towards human 5-hydroxytryptamine 2A receptor expressed in HEK 293 cells using [3H]ketanserin as radioligand; assay type: cell-based, HEK293
5-hydroxytryptamine receptor 2A, sequence (P28223 whole entry): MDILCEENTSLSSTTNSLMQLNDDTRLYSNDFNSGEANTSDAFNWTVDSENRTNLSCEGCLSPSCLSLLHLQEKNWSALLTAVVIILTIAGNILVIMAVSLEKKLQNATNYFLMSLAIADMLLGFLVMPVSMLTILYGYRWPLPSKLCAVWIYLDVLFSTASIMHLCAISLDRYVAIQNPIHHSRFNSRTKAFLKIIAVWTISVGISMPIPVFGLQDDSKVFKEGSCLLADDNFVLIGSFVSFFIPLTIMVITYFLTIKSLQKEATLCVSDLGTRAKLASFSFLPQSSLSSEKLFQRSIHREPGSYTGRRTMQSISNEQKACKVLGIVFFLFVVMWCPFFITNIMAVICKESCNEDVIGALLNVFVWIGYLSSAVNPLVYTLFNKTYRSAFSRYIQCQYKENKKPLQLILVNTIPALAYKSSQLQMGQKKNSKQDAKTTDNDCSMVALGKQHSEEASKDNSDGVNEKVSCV
Method in brief: (§1)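 Radioligand binding on human cloned receptors stably expressed in HEK 293 cells; 5-HT2A labelled with [3H]ketanserin, 5-HT2B with [3H]-5-HT. Values are means of at least two determinations, each within 0.2 log unit of the mean.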

Rattus norvegicus [9] = assay: Percentage change punished lever presses from mean score on 6-8 rats(P<0.001) at 0.5 mg/kg po1h pretest; assay type: functional
Rattus norvegicus [10] = assay: Percentage change unpunished lever presses from mean score on 6-8 rats at 0.5 mg/kg po1h pretest; assay type: functional
Rattus norvegicus [11] = assay: Percentage change punished lever presses from mean score on 6-8 rats(P<0.001) at 10 mg/kg po1h pretest; assay type: functional
Rattus norvegicus [12] = assay: Percentage change punished lever presses from mean score on 6-8 rats(P<0.001) at 2 mg/kg po1h pretest; assay type: functional
Rattus norvegicus [13] = assay: Percentage change unpunished lever presses from mean score on 6-8 rats(P<0.05) at 0.1 mg/kg po1h pretest; assay type: functional
Rattus norvegicus [14] = assay: Percentage change punished lever presses from mean score on 6-8 rats(P<0.001) at 1 mg/kg po1h pretest; assay type: functional
Rattus norvegicus [15] = assay: Percentage change unpunished lever presses from mean score on 6-8 rats(P<0.01) at 5 mg/kg po1h pretest
Rattus norvegicus [16] = assay: Percentage change punished lever presses from mean score on 6-8 rats(P<0.001) at 0.2 mg/kg po1h pretest; assay type: functional
Rattus norvegicus [17] = species: Rattus norvegicus; assay: The dose required to reverse […]- induced hypolocomotion in rat by 50 %; assay type: functional; settings: ip, 0.5 h, read-out: ID50 (the source's name)
Rattus norvegicus [18] = assay: Percentage change unpunished lever presses from mean score on 6-8 rats at 10 mg/kg po1h pretest; assay type: functional
Rattus norvegicus [19] = assay: Percentage change unpunished lever presses from mean score on 6-8 ratsP<0.05)at 2 mg/kg po1h pretest; assay type: functional
Rattus norvegicus [20] = assay: Percentage change unpunished lever presses from mean score on 6-8 ratsP<0.01) at 1 mg/kg po1h pretest; assay type: functional
Rattus norvegicus [21] = assay: Percentage change unpunished lever presses from mean score on 6-8 rats at 5 mg/kg po1h pretest; assay type: functional
Rattus norvegicus [22] = assay: Percentage change punished lever presses from mean score on 6-8 rats at 0.5 mg/kg po1h pretest; assay type: functional
Rattus norvegicus [23] = assay: Percentage change punished lever presses from mean score on 6-8 rats(P<0.01) at 5 mg/kg po1h pretest; assay type: functional
[24] = target: 5-hydroxytryptamine receptor 2B (Homo sapiens, UniProt P41595); assay: Binding affinity towards cloned human 5-hydroxytryptamine 2B receptor expressed in HEK 293 cells using [3H]5-HT as radioligand; assay type: cell-based, HEK293; method in brief: as §1
5-hydroxytryptamine receptor 2B, sequence (P41595 whole entry): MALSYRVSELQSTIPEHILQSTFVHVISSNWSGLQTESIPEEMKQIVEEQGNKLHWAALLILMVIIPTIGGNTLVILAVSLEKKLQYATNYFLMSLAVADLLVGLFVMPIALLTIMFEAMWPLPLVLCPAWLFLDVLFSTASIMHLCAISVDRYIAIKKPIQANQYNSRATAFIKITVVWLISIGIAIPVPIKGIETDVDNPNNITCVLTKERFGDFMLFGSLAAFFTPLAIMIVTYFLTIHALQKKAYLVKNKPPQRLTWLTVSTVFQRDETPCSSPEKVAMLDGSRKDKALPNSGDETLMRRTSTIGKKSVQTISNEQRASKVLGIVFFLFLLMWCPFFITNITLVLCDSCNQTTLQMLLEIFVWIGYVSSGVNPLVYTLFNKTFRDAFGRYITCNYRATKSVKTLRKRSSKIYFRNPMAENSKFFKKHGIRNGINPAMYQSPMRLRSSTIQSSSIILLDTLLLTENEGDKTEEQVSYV

Rattus norvegicus [25] = assay: Percentage change punished lever presses from mean score on 6-8 rats at 0.2 mg/kg po1h pretest; assay type: functional
Rattus norvegicus [26] = assay: Percentage change punished lever presses from mean score on 6-8 ratsP<0.001) at 2 mg/kg po1h pretest; assay type: functional
Rattus norvegicus [27] = assay: Percentage change punished lever presses from mean score on 6-8 ratsP<0.001) at 20 mg/kg po1h pretest; assay type: functional
Rattus norvegicus [28] = assay: Percentage change unpunished lever presses from mean score on 6-8 rats(P<0.01) at 20 mg/kg po1h pretest; assay type: functional
Rattus norvegicus [29] = assay: Percentage change punished lever presses from mean score on 6-8 ratsP<0.001) at 10 mg/kg po1h pretest; assay type: functional
Rattus norvegicus [30] = assay: Percentage change punished lever presses from mean score on 6-8 ratsP<0.001) at 5 mg/kg po1h pretest; assay type: functional
Rattus norvegicus [31] = assay: Percentage change unpunished lever presses from mean score on 6-8 rats(P<0.05) at 2 mg/kg po1h pretest; assay type: functional

Ki [7] [nM] | Ki [8] [nM] | SMILES | further results
10 | 1000 | COc1cc2c(cc1C(F)(F)F)N(C(=O)Nc1cccnc1)CC2 | Change (Rattus norvegicus [1]): -1%; Change (Rattus norvegicus [2]): -2%; Change (Rattus norvegicus [3]): 2%; Change (Rattus norvegicus [4]): 3%; Change (Rattus norvegicus [5]): 62%; Change (Rattus norvegicus [6]): 37%; Change (Rattus norvegicus [9]): 36%; Change (Rattus norvegicus [10]): 2%; Change (Rattus norvegicus [11]): 63%; Change (Rattus norvegicus [12]): 34%; Change (Rattus norvegicus [13]): 8%; Change (Rattus norvegicus [14]): 28%; Change (Rattus norvegicus [15]): 8%; Change (Rattus norvegicus [16]): 26%; ED50 (Rattus norvegicus [17]): 0.8 mg/kg; Change (Rattus norvegicus [18]): 0%
 |  | CSc1cc2c(cc1C(F)(F)F)N(C(=O)Nc1cccnc1)CC2 | Change (Rattus norvegicus [19]): 4%; Change (Rattus norvegicus [20]): 10%; Change (Rattus norvegicus [21]): 2%; Change (Rattus norvegicus [1]): 0%; Change (Rattus norvegicus [5]): 76%; Change (Rattus norvegicus [22]): 6%; Change (Rattus norvegicus [23]): 38%; Change (Rattus norvegicus [10]): 3%; Change (Rattus norvegicus [11]): 46%; Change (Rattus norvegicus [12]): 36%; Change (Rattus norvegicus [14]): 30%; ED50 (Rattus norvegicus [17]): 1.2 mg/kg; Change (Rattus norvegicus [18]): -2%
50.1 | 501 | O=C(Nc1cccnc1)N1CCc2ccc(C(F)(F)F)cc21 | 
2 | 501 | CSc1cc2c(cc1I)N(C(=O)Nc1cccnc1)CC2 | ED50 (Rattus norvegicus [17]): 3.2 mg/kg
3.16 | 3160 | CCSc1cc2c(cc1C(F)(F)F)N(C(=O)Nc1cccnc1)CC2 | Ki [24]: 10 nM; ED50 (Rattus norvegicus [17]): 4.4 mg/kg
20 | 3980 | O=C(Nc1cccnc1)N1CCc2cc(OCC3CC3)c(C(F)(F)F)cc21 | 
50.1 | 2510 | CSc1cc2c(cc1Br)CCN2C(=O)Nc1cccnc1 | 
316 | 3980 | O=C(Nc1cccnc1)N1CCc2cc(Br)cc([N+](=O)[O-])c21 | 
3.16 | 63.1 | Cc1cc2c(cc1I)N(C(=O)Nc1cccnc1)CC2 | 
6.31 | 158 | O=C(Nc1cccnc1)N1CCc2cc(Cl)c(C(F)(F)F)cc21 | 
126 | 5010 | O=C(Nc1cccnc1)N1CCc2cc(-c3ccccc3)ccc21 | 
20 | 1260 | CCCc1cc2c(cc1Cl)N(C(=O)Nc1cccnc1)CC2 | 
25.1 | 3160 | CSc1cc2c(cc1OC(F)(F)F)N(C(=O)Nc1cccnc1)CC2 | 
20 | 631 | CC(C)(C)c1cc2c(cc1Cl)N(C(=O)Nc1cccnc1)CC2 | Ki [24]: 158 nM
39.8 | 3980 | CSc1ccc2c(c1)CCN2C(=O)Nc1cccnc1 | 
501 | 3980 | O=C(Nc1cccnc1)N1CCc2c(Cl)cccc21 | 
31.6 | 6310 | COC(=O)c1cc2c(cc1Cl)N(C(=O)Nc1cccnc1)CC2 | ED50 (Rattus norvegicus [17]): 16 mg/kg
15.8 | > 6310 | CC(C)Oc1cc2c(cc1Cl)N(C(=O)Nc1cccnc1)CC2 | ED50 (Rattus norvegicus [17]): 4 mg/kg
126 | 3980 | O=C(Nc1cccnc1)N1CCc2cc(-c3ccccc3)c(Cl)cc21 | 
79.4 | 2000 | CC(C)c1ccc2c(c1)CCN2C(=O)Nc1cccnc1 | 
31.6 | 5010 | CC(C)Sc1cc2c(cc1C(F)(F)F)N(C(=O)Nc1cccnc1)CC2 | 
316 | > 6310 | CN(C)c1ccc2c(c1)CCN2C(=O)Nc1cccnc1 | 
158 | 5010 | Cc1ccc2c(c1)CCN2C(=O)Nc1cccnc1 | 

Ki [7] [nM] | Ki [8] [nM] | SMILES | further results
3.16 | 1580 | CC(C)Oc1cc2c(cc1C(F)(F)F)N(C(=O)Nc1cccnc1)CC2 | Ki [24]: 3.98 nM; ED50 (Rattus norvegicus [17]): 1.4 mg/kg
6.31 | 1580 | CCOc1cc2c(cc1C(F)(F)F)N(C(=O)Nc1cccnc1)CC2 | Change (Rattus norvegicus [21]): 0%; Change (Rattus norvegicus [2]): 4%; Change (Rattus norvegicus [3]): 3%; Change (Rattus norvegicus [4]): 1%; Change (Rattus norvegicus [25]): 5%; Change (Rattus norvegicus [6]): 31%; Change (Rattus norvegicus [9]): 31%; Change (Rattus norvegicus [10]): 3%; Change (Rattus norvegicus [12]): 24%; Change (Rattus norvegicus [14]): 33%; ED50 (Rattus norvegicus [17]): 1 mg/kg
12.6 | 1580 | COc1cc2c(cc1Br)N(C(=O)Nc1cccnc1)CC2 | ED50 (Rattus norvegicus [17]): 1.8 mg/kg
2.51 | 63.1 | CSc1c(Cl)cc2c(c1Cl)CCN2C(=O)Nc1cccnc1 | 
6.31 | > 6310 | CCCSc1cc2c(cc1C(F)(F)F)N(C(=O)Nc1cccnc1)CC2 | Ki [24]: 15.8 nM
2 | 501 | CSc1cc2c(cc1Br)N(C(=O)Nc1cccnc1)CC2 | Change (Rattus norvegicus [21]): 4%; Change (Rattus norvegicus [26]): 29%; Change (Rattus norvegicus [27]): 53%; Change (Rattus norvegicus [28]): 6%; Change (Rattus norvegicus [2]): 2%; Change (Rattus norvegicus [22]): 0%; Change (Rattus norvegicus [29]): 38%; Change (Rattus norvegicus [10]): 0%; Change (Rattus norvegicus [30]): 28%; Change (Rattus norvegicus [14]): 24%; ED50 (Rattus norvegicus [17]): 3 mg/kg; Change (Rattus norvegicus [18]): 3%; Change (Rattus norvegicus [31]): 5%
12.6 | 3980 | COc1cc2c(cc1C(F)(F)C(F)(F)F)N(C(=O)Nc1cccnc1)CC2 | 
316 | > 6310 | O=C(Nc1cccnc1)N1CCc2cc([N+](=O)[O-])ccc21 | 
1260 |  | O=C(Nc1cccnc1)N1CCc2ccccc21 | 
3.98 | 31.6 | Cc1c(Cl)cc2c(c1Cl)CCN2C(=O)Nc1cccnc1 | 
15.8 | 2510 | CSc1cc2c(cc1C#N)N(C(=O)Nc1cccnc1)CC2 | 
31.6 | 1260 | O=C(Nc1cccnc1)N1CCc2cc(C(F)(F)F)ccc21 | 
63.1 | 5010 | CSc1ccc2c(c1Cl)CCN2C(=O)Nc1cccnc1 | 
50.1 | 3160 | CC(=O)c1cc2c(cc1C(F)(F)F)N(C(=O)Nc1cccnc1)CC2 | 
20 | 2000 | CC(C)c1cc2c(cc1Cl)N(C(=O)Nc1cccnc1)CC2 | 
5.01 | 398 | CCc1cc2c(cc1Cl)N(C(=O)Nc1cccnc1)CC2 | 
3.98 | 63.1 | Cc1cc2c(cc1Br)N(C(=O)Nc1cccnc1)CC2 | 
3.16 | 100 | O=C(Nc1cccnc1)N1CCc2cc(I)c(Cl)cc21 | 
3.98 | 2510 | CSc1cc2c(cc1C(F)(F)C(F)(F)F)N(C(=O)Nc1cccnc1)CC2 | Ki [24]: 31.6 nM; ED50 (Rattus norvegicus [17]): 5 mg/kg
25.1 | 3980 | CCOc1cc2c(cc1Cl)N(C(=O)Nc1cccnc1)CC2 | ED50 (Rattus norvegicus [17]): 3.4 mg/kg
25.1 | > 6310 | CC(C)c1cc2c(cc1C(F)(F)F)N(C(=O)Nc1cccnc1)CC2 | 
39.8 | 631 | CC(C)(C)c1ccc2c(c1Cl)CCN2C(=O)Nc1cccnc1 | 

SMILES | Ki [7] [nM] | Ki [8] [nM] | further results
O=C(Nc1cccnc1)N1CCc2cc(Cl)ccc21 | 79.4 | 2510 | 
O=C(Nc1cccnc1)N1CCc2cc(Cl)c(Cl)cc21 | 7.94 | 251 | 
O=C(Nc1cccnc1)N1CCc2ccc(Cl)cc21 | 50.1 | 794 | 
O=C(Nc1cccnc1)N1CCc2ccc(Cl)c(Cl)c21 | 794 | 5010 | 
Cc1ccc2c(c1I)CCN2C(=O)Nc1cccnc1 | 25.1 | 2510 | 
Cc1ccc2c(c1Br)CCN2C(=O)Nc1cccnc1 | 7.94 | 126 | 
Cc1cc2c(cc1Cl)CCN2C(=O)Nc1cccnc1 | 10 | 398 | 
